Measured values collected from several papers.
PDE4D: 3',5'-cyclic-AMP phosphodiesterase 4D (PDE4D, Homo sapiens, UniProt Q08499)
MTNR1B: Melatonin receptor type 1B (MTNR1B, Homo sapiens, UniProt P49286)

Compound	target	assay	system	setting	measurement	result
COc1ncccc1-c1cnn2ccc(N3CCN(C(=O)OC(C)C)CC3)nc12	Serine/threonine-protein kinase MAK (MAK, Homo sapiens, UniProt P20794)	binding, competition with immobilised ligand	–	1 µM	remaining binding	100%
NC(=O)c1cccc(-c2cccc(OC(=O)NC3CCCCC3)c2)c1	Liver carboxylesterase 1 (CES1, Homo sapiens, UniProt P23141)	enzyme activity, inhibitor	–	pH 7.4	kinact/KI	4500 M⁻¹ s⁻¹
CC1(C)[C@@H](O)CC[C@]2(C)[C@H]3C(=O)C=C4[C@@H]5C[C@@](C)(C(=O)O)CC[C@]5(C)CC[C@@]4(C)[C@]3(C)CC[C@@H]12	PDE4D	enzyme activity, inhibitor, radiometric	–	50 µM	inhibition	42.4%
CC[C@H](C)[C@@H]1NC(=O)[C@@H]2CSSC[C@H](NC(=O)[C@@H](NC(=O)CN)[C@@H](C)O)C(=O)N[C@@H](CC(N)=O)C(=O)N[C@@H]([C@@H](C)O)C(=O)N3CCC[C@H]3C(=O)NCC(=O)N[C@H]3CSSC[C@H](NC(=O)[C@H](CCSC)NC(=O)[C@H](CC(C)C)NC(=O)[C@H](CCCNC(=N)N)NC(=O)CNC(=O)CNC(=O)[C@H](CC(=O)O)NC1=O)C(=O)NCC(=O)N[C@@H](CCC(=O)O)C(=O)N[C@@H]([C@@H](C)O)C(=O)N[C@H](C(=O)N[C@H](C(=O)NCC(=O)O)C(C)C)CSSC[C@H](NC(=O)[C@H]([C@@H](C)O)NC3=O)C(=O)N[C@@H](CO)C(=O)N[C@@H](Cc1c[nH]c3ccccc13)C(=O)N1CCC[C@H]1C(=O)N[C@@H](C(C)C)C(=O)N2	Prothrombin (F2, Homo sapiens, UniProt P00734)	binding, SPR	–	–	koff	~0.001 s⁻¹
Cc1nn(C)cc1-c1nc2c(N3CCN(Cc4ccc(Cl)cc4)CC3)c(Cl)cnc2[nH]1	Mitogen-activated protein kinase 7 (MAPK7, Homo sapiens, UniProt Q13164)	binding, competition with immobilised ligand	–	1 µM	remaining binding	100%
COc1ccc2cccc(C(CO)CNC(=O)CF)c2c1 (stereo not shown)	MTNR1B	β-arrestin recruitment, agonist	MT2	90 min	Emax	101%
Nc1ncc(-c2nc(N3CCOCC3)nc(N3CCOCC3)n2)c(C(F)F)n1	PDE4D	enzyme activity, inhibitor	–	10 µM	remaining activity	75%
O=C(O)CC(O)(CC(=O)O)C(=O)O	PDE4D	enzyme activity, inhibitor, radiometric	–	5 µM	inhibition	16.6%
CCN(CC)CCCC[C@H](NC(=O)[C@H](CC(C)C)NC(=O)[C@H](C)NC(=O)[C@H](Cc1ccccc1)NC(=O)c1ccc(C(C)(C)C)cc1)C(=O)N[C@@H](CO)C(=O)OC	Prostaglandin E2 receptor EP4 subtype (PTGER4, Homo sapiens, UniProt P35408)	ligand displacement, radioligand	–	10 µM	remaining binding	95.2%
COc1cc(O)ccc1/C=C/C(=O)c1ccc(O)cc1	PDE4D	enzyme activity, inhibitor, radiometric	–	5 µM	inhibition	-1.92%
COc1ccc2[nH]cc(CCNC(=O)CI)c2c1	MTNR1B	GTPγS binding, agonist, radiometric	–	cell membranes	Emax	123%
C[C@@]12C[C@@]3(O)O[C@@H](O1)[C@]1(COC(=O)c4ccccc4)[C@H]3C[C@@]12O[C@@H]1O[C@H](CO)[C@@H](O)[C@H](O)[C@H]1O	PDE4D	enzyme activity, inhibitor, radiometric	–	50 µM	inhibition	2.88%
c1ccc(C(NCCNC(c2ccccc2)c2ccccc2)c2ccccc2)cc1	Phospholipase A2, major isoenzyme (PLA2G1B, Sus scrofa, UniProt P00592)	cell-free assay, inhibitor	–	10 µM	inhibition	4%
